{"source": "paper PMC6778631", "about": "(Cancer Science, 2019)", "key": {"IDH1‐R132H": {"biological_target": "IDH1‐R132H (Homo sapiens, UniProt O75874, R132H)", "sequence (O75874 whole entry R132H)": "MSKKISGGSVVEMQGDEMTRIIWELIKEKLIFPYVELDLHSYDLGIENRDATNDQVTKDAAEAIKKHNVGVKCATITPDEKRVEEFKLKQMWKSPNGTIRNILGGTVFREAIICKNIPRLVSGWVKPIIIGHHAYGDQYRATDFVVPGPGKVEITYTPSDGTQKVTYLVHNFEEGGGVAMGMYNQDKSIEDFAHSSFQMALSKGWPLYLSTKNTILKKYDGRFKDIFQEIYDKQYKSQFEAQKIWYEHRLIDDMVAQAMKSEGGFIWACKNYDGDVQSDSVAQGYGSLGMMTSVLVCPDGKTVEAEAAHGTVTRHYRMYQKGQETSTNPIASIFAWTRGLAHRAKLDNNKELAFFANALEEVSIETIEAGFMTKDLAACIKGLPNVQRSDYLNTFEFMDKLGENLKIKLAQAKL", "experiment": "Cell-based enzyme assay, lysates of U-87 MG/IDH1-R132H cells", "format": "biochemical"}, "TF‐1/IDH2‐R172K cells [1]": {"system": "TF‐1/IDH2‐R172K cells", "experiment": "Erythroid differentiation under EPO, HBG mRNA by qRT-PCR", "format": "cell-based, human", "conditions": "7 d + 7 d EPO"}, "U‐87 MG/IDH2‐R140Q cells": {"system": "U‐87 MG/IDH2‐R140Q cells", "experiment": "Cell-based inhibition of 2-HG production", "conditions": "Homo sapiens, 72 h, read-out: Inhibition of 2-HG production"}, "TF‐1/IDH2‐R172K cells [2]": {"system": "TF‐1/IDH2‐R172K cells", "experiment": "Cell proliferation assay", "format": "cell-based, human", "conditions": "7 d + 7 d without hGM-CSF"}, "IDH2‐R140Q [3]": {"biological_target": "T1, IDH2‐R140Q (Homo sapiens, UniProt P48735, R140Q)", "T1 sequence (P48735 40-452 R140Q)": "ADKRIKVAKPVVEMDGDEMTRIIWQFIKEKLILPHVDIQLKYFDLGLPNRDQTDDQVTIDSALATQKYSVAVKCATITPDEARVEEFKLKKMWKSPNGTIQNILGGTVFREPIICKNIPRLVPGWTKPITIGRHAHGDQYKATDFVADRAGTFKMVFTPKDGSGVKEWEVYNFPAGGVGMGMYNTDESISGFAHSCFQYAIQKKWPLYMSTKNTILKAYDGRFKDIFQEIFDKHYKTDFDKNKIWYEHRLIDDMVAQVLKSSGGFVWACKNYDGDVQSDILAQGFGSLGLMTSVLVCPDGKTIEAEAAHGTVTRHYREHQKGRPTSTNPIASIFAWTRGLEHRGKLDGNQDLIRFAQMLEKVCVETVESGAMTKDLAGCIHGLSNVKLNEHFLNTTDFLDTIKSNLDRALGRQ", "experiment": "Cell-based enzyme assay, lysates of U-87 MG/IDH2-R140Q cells", "format": "biochemical", "conditions": "IC50, inhibition of IDH2-R140Q enzymatic activity"}, "IDH1‐R132C": {"biological_target": "IDH1‐R132C (Homo sapiens, UniProt O75874, R132C)", "sequence (O75874 whole entry R132C)": "as the sequence (O75874 whole entry R132H) above, with H132C counted along it", "experiment": "Cell-based enzyme assay, lysates of U-87 MG/IDH1-R132C cells", "format": "biochemical"}, "TF‐1/IDH2‐R140Q cells [4]": {"system": "TF‐1/IDH2‐R140Q cells", "experiment": "Cell proliferation assay", "format": "cell-based, human", "conditions": "7 d + 7 d without hGM-CSF"}, "IDH2‐WT": {"biological_target": "T2, IDH2‐WT (Homo sapiens, UniProt P48735)", "T2 sequence (P48735 40-452)": "T1 sequence (P48735 40-452 R140Q) with Q101R", "experiment": "Cell-based enzyme assay, lysates of U-87 MG/IDH2-WT cells", "format": "biochemical"}, "wild‐type IDH2": {"biological_target": "T3, wild‐type IDH2 (Homo sapiens, UniProt P48735)", "T3 sequence (P48735 40-452)": "T1 sequence (P48735 40-452 R140Q) with Q101R", "experiment": "Cellular thermal shift assay in U-87 MG cells", "format": "binding", "conditions": "1 h treatment"}, "TF‐1/IDH2‐R140Q cells [5]": {"system": "TF‐1/IDH2‐R140Q cells", "experiment": "Cell-based inhibition of 2-HG production", "conditions": "Homo sapiens, 72 h, read-out: IC50, anti-2-HG activity"}, "IDH2‐R140Q‐Q316A": {"biological_target": "T4, IDH2‐R140Q‐Q316A (Homo sapiens, UniProt P48735, Q316A/R140Q)", "T4 sequence (P48735 40-452 R140Q/Q316A)": "T1 sequence (P48735 40-452 R140Q) with Q277A", "experiment": "Cellular thermal shift assay in U-87 MG/IDH2-R140Q-Q316A cells", "format": "binding", "conditions": "1 h treatment"}, "IDH2‐R172K [6]": {"biological_target": "T5, IDH2‐R172K (Homo sapiens, UniProt P48735, R172K)", "T5 sequence (P48735 40-452 R172K)": "T1 sequence (P48735 40-452 R140Q) with Q101R, R133K", "experiment": "Cellular thermal shift assay in U-87 MG cells", "format": "binding", "conditions": "1 h treatment"}, "IDH1‐WT": {"biological_target": "IDH1‐WT (Homo sapiens, UniProt O75874)", "sequence (O75874 whole entry)": "as the sequence (O75874 whole entry R132H) above, with H132R counted along it", "experiment": "Cell-based enzyme assay, lysates of U-87 MG/IDH1-WT cells", "format": "biochemical"}, "IDH2‐R172K [7]": {"biological_target": "T5, IDH2‐R172K", "experiment": "Cell-based enzyme assay, lysates of U-87 MG/IDH2-R172K cells", "format": "biochemical"}, "TF‐1/IDH2‐R140Q cells [8]": {"system": "TF‐1/IDH2‐R140Q cells", "experiment": "Erythroid differentiation under EPO, HBG mRNA by qRT-PCR", "format": "cell-based, human", "conditions": "7 d + 7 d EPO", "how_it_was_run": "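TF-1 cells carrying doxycycline-inducible IDH2-R140Q got test compound for 7 d in RPMI-1640, 10% FBS, 2 ng/mL hGM-CSF. GM-CSF was then replaced by EPO (2 IU/mL) for another 7 d with compound present. HBG mRNA was measured in cell pellets by SYBR qRT-PCR, with GAPDH primers also used. Means ± SD of triplicates.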"}, "IDH2‐R140Q [9]": {"biological_target": "T1, IDH2‐R140Q", "experiment": "Cellular thermal shift assay in U-87 MG cells", "format": "binding", "conditions": "1 h treatment"}, "TF‐1/IDH2‐R172K cells [10]": {"system": "TF‐1/IDH2‐R172K cells", "experiment": "Cell-based inhibition of 2-HG production", "conditions": "Homo sapiens, 72 h, read-out: IC50, anti-2-HG activity"}}, "note": "Changes are numbered by the printed parent chain.", "data": [{"smiles": "CC(C)(O)CNc1nc(Nc2ccnc(C(F)(F)F)c2)nc(-c2cccc(C(F)(F)F)n2)n1", "note": "[AG‐221, enasidenib]", "values": [{"measurement": "Inhibitory effect on IDH1-R132H enzymatic activity", "setting": "IDH1‐R132H", "result": "no apparent inhibitory effects"}, {"measurement": "Effect on HBG levels (cell differentiation)", "setting": "TF‐1/IDH2‐R172K cells [1]", "result": "increased HBG only in TF‐1/IDH2‐R140Q cells"}, {"measurement": "inhibition at 0.2 µM", "setting": "U‐87 MG/IDH2‐R140Q cells", "result": 67.3, "unit": "%"}, {"measurement": "Effect on cell proliferation (MTT)", "setting": "TF‐1/IDH2‐R172K cells [2]", "result": "did not significantly inhibit proliferation"}, {"measurement": "IC50", "setting": "IDH2‐R140Q [3]", "result": "229 ± 23.2", "unit": "nM"}, {"measurement": "Inhibitory effect on IDH1-R132C enzymatic activity", "setting": "IDH1‐R132C", "result": "no apparent inhibitory effects"}, {"measurement": "Effect on cell proliferation (MTT)", "setting": "TF‐1/IDH2‐R140Q cells [4]", "result": "did not significantly inhibit proliferation"}, {"measurement": "Inhibitory effect on IDH2-WT enzymatic activity", "setting": "IDH2‐WT", "result": "no apparent inhibitory effects"}, {"measurement": "Thermal stabilization of wild-type IDH2 (CETSA)", "setting": "wild‐type IDH2", "result": "Neither TQ05310 nor AG‐221 stabilized"}, {"measurement": "IC50", "setting": "TF‐1/IDH2‐R140Q cells [5]", "result": "24.7 ± 2.3", "unit": "nM"}, {"measurement": "Thermal stabilization in U-87 MG/IDH2-R140Q-Q316A cells (CETSA)", "setting": "IDH2‐R140Q‐Q316A", "result": "lost"}, {"measurement": "Thermal stabilization of IDH2-R172K (CETSA)", "setting": "IDH2‐R172K [6]", "result": "weak thermal‐stabilization effect"}, {"measurement": "Inhibitory effect on IDH1-WT enzymatic activity", "setting": "IDH1‐WT", "result": "no apparent inhibitory effects"}, {"measurement": "IC50", "setting": "IDH2‐R172K [7]", "result": "625 ± 146", "unit": "nM"}, {"measurement": "Effect on HBG levels (cell differentiation)", "setting": "TF‐1/IDH2‐R140Q cells [8]", "result": "increased HBG"}, {"measurement": "Thermal stabilization of IDH2-R140Q (CETSA)", "setting": "IDH2‐R140Q [9]", "result": "apparent thermal‐stabilization effect"}, {"measurement": "IC50", "setting": "TF‐1/IDH2‐R172K cells [10]", "result": "732 ± 331", "unit": "nM"}]}]}
